Test [1] has as its system normal human lung fibroblasts (Wi-38). Description: MTT cytotoxicity screening on normal human lung fibroblasts. Format: cell-based. The conditions noted are these: WI-38, 72 h, read-out: Wi-38 EC50. The gist of the method: (§1)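 A549 and Wi-38 cells, sourced from the National Cancer Institute (Cairo), grown in RPMI-1640 with L-glutamine, 10% FBS and 1% penicillin-streptomycin at 37 °C, 5% CO2. Seeded in triplicate at 5 × 10^4 cells, then exposed next day to test compound at 0.01, 0.1, 1, 10 and 100 µM. Viability measured by MTT relative to untreated control, and IC50 computed.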

The test system of test [2] is human lung cancer A549 cells. Nature of the test: MTT cytotoxicity screening on human lung cancer cells. It is filed as cell-based. The conditions noted are these: for IC50: Homo sapiens, A549, 72 h, read-out: A549 IC50; for SI (selectivity index): ratio of IC50 values against Wi-38 and A549 cells. The procedure, abridged: as §1
The next test deals with CDK2 (Homo sapiens, UniProt P24941). Description: In vitro CDK2 inhibition, CDK2 luminescence kinase assay kit. It is filed as biochemical.

One may read the EC50 as the concentration needed to bring the measured effect to its halfway point. Broadly, the IC50 is the concentration that gives 50% inhibition. A word on the inhibition: it is the relative decrease from the control value, in per cent.

Regarding `O=C(c1nc2ccccc2[nH]1)[C@H]1[C@H](c2cccs2)[C@H]2CCCN2[C@@]12c1ccccc1-c1nc3ccccc3nc12` [Compound 4g, (1H-Benzo[d]imidazol-2-yl)((1'S,2'S,7a’R,11R)-1'-(thiophen-2-yl)-1',2',5',6',7',7a’-hexahydrospiro[indeno[1,2-b]quinoxaline-11,3'-pyrrolizin]-2'-yl)methanone], in test [1], the EC50 amounted to 252 ± 1 nM. Further, in test [2], the IC50 turned out to be 182 ± 4 nM and the “SI (selectivity index)” value is on record as 1.384.

As to `O=c1[nH]cc(F)c(=O)[nH]1` [Compound 5-Fu, 5-fluorouracil, reference compound], the EC50 in test [1] was found to be 4190 ± 168 nM. Moreover, in test [2], the half-maximal inhibitory concentration (IC50) came to 3780 ± 520 nM and the “SI (selectivity index)” value is recorded as 1.107.

Take `O=C(c1nc2ccccc2[nH]1)[C@H]1[C@H](c2ccccc2)C2CC3CCCCC3N2[C@@]12c1ccccc1-c1nc3ccccc3nc12` (stereo partly drawn) [Compound 6h, (1H-Benzo[d]imidazol-2-yl)((1'R,2'S,11R)-1'-phenyl-1',2',4a’,5',6',7',8',8a’,9',9a’-decahydrospiro[indeno[1,2-b]quinoxaline-11,3'-pyrrolo[1,2-a]indol]-2'-yl)methanone]: the concentration for a half-maximal effect (EC50) in test [1] was determined as 173 ± 1 nM. In test [2], the 50% inhibitory concentration (IC50) was found to be 202 ± 6 nM and the “SI (selectivity index)” value stood at 0.856.

For the compound `O=C(c1nc2ccccc2[nH]1)[C@H]1[C@H](c2cccs2)C2CC3CCCCC3N2[C@@]12c1ccccc1-c1nc3ccccc3nc12` (stereo partly drawn) [Compound 6g, (1H-Benzo[d]imidazol-2-yl)((1'S,2'S,11R)-1'-(thiophen-2-yl)-1',2',4a’,5',6',7',8',8a’,9',9a’-decahydrospiro[indeno[1,2-b]quinoxaline-11,3'-pyrrolo[1,2-a]indol]-2'-yl)methanone], the half-maximal effective concentration (EC50) in test [1] amounted to 164 ± 60 nM. In addition, in test [2], the IC50 came out at 84 ± 4 nM and the “SI (selectivity index)” value was 1.952.

In the case of `O=C(c1nc2ccccc2[nH]1)[C@H]1[C@H](c2ccc(Br)cc2)C2CC3CCCCC3N2[C@@]12c1ccccc1-c1nc3ccccc3nc12` (stereo partly drawn) [Compound 6d, (1H-Benzo[d]imidazol-2-yl)((1'R,2'S,11R)-1'-(4-bromophenyl)-1',2',4a’,5',6',7',8',8a’,9',9a’-decahydrospiro[indeno[1,2-b]quinoxaline-11,3'-pyrrolo[1,2-a]indol]-2'-yl)methanone], the EC50 in test [1] amounted to 77 ± 1 nM. In addition, in test [2], the IC50 was 87 ± 3 nM and the “SI (selectivity index)” value is given as 0.885.

As to `COc1ccc([C@@H]2C3CC4CCCCC4N3[C@@]3(c4ccccc4-c4nc5ccccc5nc43)[C@H]2C(=O)c2nc3ccccc3[nH]2)cc1` (stereo partly drawn) [Compound 6f, (1H-Benzo[d]imidazol-2-yl)((1'R,2'S,11R)-1'-(4-methoxyphenyl)-1',2',4a’,5',6',7',8',8a’,9',9a’-decahydrospiro[indeno[1,2-b]quinoxaline-11,3'-pyrrolo[1,2-a]indol]-2'-yl)methanone], in test [1], the EC50 came to 549 ± 10 nM. Also, in test [2], the IC50 stood at 107 ± 2 nM and the “SI (selectivity index)” value is recorded as 5.130.

For the compound `O=C(c1nc2ccccc2[nH]1)[C@H]1[C@H](c2ccc(Cl)cc2Cl)C2CC3CCCCC3N2[C@@]12c1ccccc1-c1nc3ccccc3nc12` (stereo partly drawn) [Compound 6b, (1H-Benzo[d]imidazol-2-yl)((1'R,2'S,11R)-1'-(2,4-dichlorophenyl)-1',2',4a’,5',6',7',8',8a’,9',9a’-decahydrospiro[indeno[1,2-b]quinoxaline-11,3'-pyrrolo[1,2-a]indol]-2'-yl)methanone], the EC50 in test [1] turned out to be 359 ± 8 nM. Also, the half-inhibitory concentration (IC50) in test [2] was found to be 54 ± 8 nM; at CDK2 (CDK2 IC50, serial dilutions 0.01–10 μM, mean ± SD of three replicates), 177 nM. Besides, the “SI (selectivity index)” value in test [2] is 6.648. At CDK2 (10 μM), the “% inhibition ± SD at [10 μM] of CDK2” value is recorded as 70.72 ± 2.8%. Moreover, on CDK2 (read-out: % inhibition ± SD at [10 μM] of CDK2, 10 μM), the inhibition at 10 µM was found to be 70.7%.

Consider `O=C(c1nc2ccccc2[nH]1)[C@H]1[C@H](c2ccco2)C2CC3CCCCC3N2[C@@]12c1ccccc1-c1nc3ccccc3nc12` (stereo partly drawn) [Compound 6a, (1H-Benzo[d]imidazol-2-yl)((1'S,2'S,11R)-1'-(furan-2-yl)-1',2',4a’,5',6',7',8',8a’,9',9a’-decahydrospiro[indeno[1,2-b]quinoxaline-11,3'-pyrrolo[1,2-a]indol]-2'-yl)methanone], for which the EC50 in test [1] stood at 112 ± 1 nM. For the same compound, in test [2], the IC50 turned out to be 98 ± 6 nM and the “SI (selectivity index)” value was determined as 1.142.

Regarding `O=C(c1nc2ccccc2[nH]1)[C@H]1[C@H](c2ccc(Br)cc2)[C@H]2CCCN2[C@@]12c1ccccc1-c1nc3ccccc3nc12` [Compound 4d, (1H-Benzo[d]imidazol-2-yl)((1'R,2'S,7a’R,11R)-1'-(4-bromophenyl)-1',2',5',6',7',7a’-hexahydrospiro[indeno[1,2-b]quinoxaline-11,3'-pyrrolizin]-2'-yl)methanone], in test [1], the EC50 amounted to 176 ± 2 nM. Also, in test [2], the IC50 turned out to be 135 ± 2 nM and the “SI (selectivity index)” value turned out to be 1.303.

On to `O=C(c1nc2ccccc2[nH]1)[C@H]1[C@H](c2ccco2)[C@H]2CCCN2[C@@]12c1ccccc1-c1nc3ccccc3nc12` [Compound 4a, (1H-Benzo[d]imidazol-2-yl)((1'S,2'S,7a’R,11R)-1'-(furan-2-yl)-1',2',5',6',7',7a’-hexahydrospiro[indeno[1,2-b]quinoxaline-11,3'-pyrrolizin]-2'-yl)methanone], for which the EC50 in test [1] stood at 607 ± 50 nM. In test [2], the half-inhibitory concentration (IC50) stood at 82 ± 2 nM and the “SI (selectivity index)” value is listed as 7.402.

Regarding `O=C(c1nc2ccccc2[nH]1)[C@H]1[C@H](c2cccc(F)c2)C2CC3CCCCC3N2[C@@]12c1ccccc1-c1nc3ccccc3nc12` (stereo partly drawn) [Compound 6e, (1H-Benzo[d]imidazol-2-yl)((1'R,2'S,11R)-1'-(3-fluorophenyl)-1',2',4a’,5',6',7',8',8a’,9',9a’-decahydrospiro[indeno[1,2-b]quinoxaline-11,3'-pyrrolo[1,2-a]indol]-2'-yl)methanone], the EC50 in test [1] came to 114 ± 3 nM. In test [2], the IC50 worked out at 137 ± 16 nM and the “SI (selectivity index)” value is listed as 0.832.

Turning to `O=C(c1nc2ccccc2[nH]1)[C@H]1[C@H](c2ccc(F)cc2)[C@H]2CCCN2[C@@]12c1ccccc1-c1nc3ccccc3nc12` [Compound 4c, (1H-Benzo[d]imidazol-2-yl)((1'R,2'S,7a’R,11R)-1'-(4-fluorophenyl)-1',2',5',6',7',7a’-hexahydrospiro[indeno[1,2-b]quinoxaline-11,3'-pyrrolizin]-2'-yl)methanone], the 50% effective concentration (EC50) in test [1] came out at 217 ± 7 nM. Also, in test [2], the IC50 turned out to be 206 ± 9 nM and the “SI (selectivity index)” value turned out to be 1.053.

Take `O=C(c1nc2ccccc2[nH]1)[C@H]1[C@H](c2ccccc2)[C@H]2CCCN2[C@@]12c1ccccc1-c1nc3ccccc3nc12` [Compound 4h, (1H-Benzo[d]imidazol-2-yl)((1'R,2'S,7a’R,11R)-1'-phenyl-1',2',5',6',7',7a’-hexahydrospiro[indeno[1,2-b]quinoxaline-11,3'-pyrrolizin]-2'-yl)methanone]: the EC50 in test [1] was 193 ± 10 nM. For the same compound, in test [2], the IC50 turned out to be 177 ± 3 nM and the “SI (selectivity index)” value came to 1.090.

In the case of `O=C(c1nc2ccccc2[nH]1)[C@H]1[C@H](c2ccc(F)cc2)C2CC3CCCCC3N2[C@@]12c1ccccc1-c1nc3ccccc3nc12` (stereo partly drawn) [Compound 6c, (1H-Benzo[d]imidazol-2-yl)((1'R,2'S,11R)-1'-(4-fluorophenyl)-1',2',4a’,5',6',7',8',8a’,9',9a’-decahydrospiro[indeno[1,2-b]quinoxaline-11,3'-pyrrolo[1,2-a]indol]-2'-yl)methanone], the concentration giving a half-maximal response (EC50) in test [1] stood at 168 ± 19 nM. Besides, in test [2], the half-maximal inhibitory concentration (IC50) worked out at 139 ± 3 nM and the “SI (selectivity index)” value is 1.208.

Regarding `O=C(c1nc2ccccc2[nH]1)[C@H]1[C@H](c2cccc(F)c2)[C@H]2CCCN2[C@@]12c1ccccc1-c1nc3ccccc3nc12` [Compound 4e, (1H-Benzo[d]imidazol-2-yl)((1'R,2'S,7a’R,11R)-1'-(3-fluorophenyl)-1',2',5',6',7',7a’-hexahydrospiro[indeno[1,2-b]quinoxaline-11,3'-pyrrolizin]-2'-yl)methanone], in test [1], the EC50 is 1100 ± 205 nM. For the same compound, in test [2], the IC50 was found to be 321 ± 5 nM and the “SI (selectivity index)” value is given as 3.429.

As to `O=C(c1nc2ccccc2[nH]1)[C@H]1[C@H](c2ccc(Cl)cc2Cl)[C@H]2CCCN2[C@@]12c1ccccc1-c1nc3ccccc3nc12` [Compound 4b, (1H-Benzo[d]imidazol-2-yl)((1'R,2'S,7a’R,11R)-1'-(2,4-dichlorophenyl)-1',2',5',6',7',7a’-hexahydrospiro[indeno[1,2-b]quinoxaline-11,3'-pyrrolizin]-2'-yl)methanone], the EC50 in test [1] was 887 ± 11 nM. In test [2], the concentration for half-maximal inhibition (IC50) was determined as 225 ± 5 nM and the “SI (selectivity index)” value worked out at 3.942.
